Measured values from ChEMBL document CHEMBL4825713, “Promising Non-cytotoxic Monosubstituted Chalcones to Target Monoamine Oxidase-B” (ACS Med Chem Lett, 2021).

Columns and labels:
[1] = molecular target: T1, Amine oxidase [flavin-containing] B (Homo sapiens, UniProt P27338); experiment: Reversible inhibition of recombinant human MAO-B using kynuramine as substrate at 4 times Ki incubated for 20 mins
T1 sequence (P27338 whole entry): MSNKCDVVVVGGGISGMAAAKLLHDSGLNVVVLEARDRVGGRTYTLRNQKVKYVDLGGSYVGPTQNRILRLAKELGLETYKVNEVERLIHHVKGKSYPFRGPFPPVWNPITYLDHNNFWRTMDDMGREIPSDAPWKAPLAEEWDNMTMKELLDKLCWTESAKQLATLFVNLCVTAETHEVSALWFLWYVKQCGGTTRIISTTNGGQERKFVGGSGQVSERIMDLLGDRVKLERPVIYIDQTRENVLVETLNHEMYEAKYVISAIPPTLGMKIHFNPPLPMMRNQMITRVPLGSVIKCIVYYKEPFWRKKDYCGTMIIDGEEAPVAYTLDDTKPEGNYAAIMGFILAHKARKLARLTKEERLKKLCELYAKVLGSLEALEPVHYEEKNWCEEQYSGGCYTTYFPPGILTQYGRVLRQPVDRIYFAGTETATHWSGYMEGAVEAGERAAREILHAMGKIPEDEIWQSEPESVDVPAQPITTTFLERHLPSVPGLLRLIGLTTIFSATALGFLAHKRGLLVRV

[2] = molecular target: T1, Amine oxidase [flavin-containing] B; experiment: Competitive inhibition of recombinant human MAO-B expressed in baculovirus infected BTI cells using varying concentration of kynuramine as substrate at 5 to 40 nM by Lineweaver-burk plot analysis; settings: dose 5-40 nM
Outline: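 Initial velocities of human recombinant MAO-B measured at varied kynuramine concentrations, without inhibitor and with inhibitor at 5–40 nM. Data plotted as Lineweaver–Burk double reciprocals (1/v0 vs 1/[S]). Inhibition mode assigned from which intercept changes, x-intercept (−1/Km) versus y-intercept (1/Vmax). Mean ± SD of three independent experiments.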

Row | SMILES | inhibition (INH) [1] | inhibition (INH) [2]
1 | O=C(/C=C/c1ccccc1[N+](=O)[O-])c1ccccc1 | Active | 
2 | O=C(/C=C/c1ccccc1)c1cccc(C(F)(F)F)c1 | Active | Active
3 | O=C(/C=C/c1ccccc1)c1ccc(C(F)(F)F)cc1 | Active | 
